According to PubChem BioAssay AID488910 (Broad Institute, 2010):
The campaign covered roughly 20,000 compounds. About 25 (0.1%) were called active. The sample holds actives, similar compounds and a random draw of the others, so the mix is not that of the screen. A number with no mark means an inactive call.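 How the source made its calls: active means mean replicate protection from cytokine-induced ATP loss at least 50% and at least 75% of replicates each reaching 50%; inconclusive means meets only one of the two criteria, mean or replicate share; inactive means fails both the mean and replicate share criteria.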

Assay: protection of INS-1E cells from cytokine death, primary screen, ATP luminescence, single point (AID 488910)
Details: INS-1E cytokine-induced death, 48 h, at 10 µM, active compounds read high, normalised: neutral wells 0, positive control 100
Summary of the method: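 Assay system: INS-1E rat insulinoma cells. Amount: 8000 cells per well. Medium: phenol-red-free RPMI with 5% fetal bovine serum. Reagent: IL-1β, TNF-α and IFN-γ cytokine mix. Doses: one compound concentration, pin transfer. Schedule: 48 h co-treatment, 10 min post-lysis read. Detection: CellTiter-Glo luminescence measuring cellular ATP.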

Point of comparison: `C[C@@H]1CN([C@H](C)CO)C(=O)c2cc(NS(C)(=O)=O)ccc2O[C@@H]1CN(C)S(C)(=O)=O`, protection from cytokine-induced ATP loss 6.6%. Against it:
- C[C@H]1CN([C@@H](C)CO)C(=O)c2cc(NS(=O)(=O)c3cccs3)ccc2O[C@@H]1CN(C)C(=O)Nc1ccccc1 — higher, 10.2%
- C[C@@H]1CN([C@H](C)CO)C(=O)Cc2cc(NS(=O)(=O)c3cccs3)ccc2O[C@@H]1CN(C)Cc1ccc(C(=O)O)cc1 — lower, 5.4%
- C[C@@H]1CN([C@H](C)CO)C(=O)Cc2cc(NS(=O)(=O)c3cn(C)cn3)ccc2O[C@@H]1CN(C)C(=O)Nc1ccccc1 — higher, 10.7%
- CC(C)NC(=O)N(C)C[C@@H]1Oc2ccc(NC(=O)CCCCCC(=O)Nc3ccccc3N)cc2C(=O)N([C@@H](C)CO)C[C@H]1C — higher, 12.1%
- Cc1ccc(S(=O)(=O)Nc2ccc3c(c2)CC(=O)N([C@@H](C)CO)C[C@H](C)[C@H](CN(C)Cc2ccccc2)O3)cc1 — higher, 12.2%
- COC(=O)CCCCCCC(=O)N/N=C/c1cccc(Br)c1 — higher, 21.3%
- C[C@H](CO)N1C[C@H](C)[C@H](CN(C)C(=O)Nc2cccc3ccccc23)Oc2ccc(NS(C)(=O)=O)cc2C1=O — lower, 4.67%
- C[C@H]1CN([C@@H](C)CO)C(=O)Cc2cc(NC(=O)NC3CCCCC3)ccc2O[C@@H]1CN(C)Cc1ccc(Oc2ccccc2)cc1 — lower, -49.9%
- C[C@@H]1CN([C@@H](C)CO)C(=O)c2cc(NC(=O)C3CCCCC3)ccc2O[C@@H]1CN(C)Cc1ccc(C(=O)O)cc1 — lower, 3.82%
- COc1ccc(NC(=O)Nc2ccc3c(c2)CC(=O)N([C@@H](C)CO)C[C@H](C)[C@@H](CN(C)S(=O)(=O)c2cn(C)cn2)O3)cc1 — higher, 14.9%
- Cc1ccc(S(=O)(=O)Nc2ccc3c(c2)C(=O)N([C@H](C)CO)C[C@H](C)[C@@H](CN(C)C(=O)Nc2ccc4c(c2)OCO4)OCCCC[C@@H](C)O3)cc1 — lower, -3.08%
- COC(=O)CCCCCCC(=O)N/N=C/c1c(OC)cc(O)cc1OC — lower, 3.27%
- COC(=O)CCCCCCC(=O)N/N=C/c1ccc(O)c(OC)c1 — higher, 9.74%
- C[C@H](CO)N1C[C@H](C)[C@H](CN(C)S(C)(=O)=O)Oc2c(NC(=O)c3ccc(-c4nccs4)cc3)cccc2C1=O — lower, -1.51%
- COc1ccc(S(=O)(=O)Nc2ccc3c(c2)C(=O)N([C@H](C)CO)C[C@@H](C)[C@H](CN(C)S(=O)(=O)c2ccc(C)cc2)O3)cc1 — lower, -13.4%
- Cc1noc(C)c1NC(=O)N(C)C[C@H]1OCCCC[C@@H](C)Oc2ccc(NC(=O)NC(C)C)cc2C(=O)N([C@H](C)CO)C[C@@H]1C — lower, -5.7%
- COc1ccc(NC(=O)Nc2ccc3c(c2)C(=O)N([C@H](C)CO)C[C@H](C)[C@@H](CN(C)C(=O)Nc2ccc4c(c2)OCO4)O3)cc1 — lower, 3.11%
- C[C@@H]1CN([C@@H](C)CO)C(=O)c2cc(NC(=O)CCN3CCOCC3)ccc2O[C@@H]1CN(C)S(=O)(=O)c1ccccc1 — higher, 8.45%

With `COc1cc(/C=N\NC(=O)CCCCCCC(=O)NO)c(Br)cc1O` the protection from cytokine-induced ATP loss was 77.6% (active).
